High-throughput results as filed in PubChem BioAssay.
An excerpt weighted towards active compounds, which were near 2.9% of everything screened.
Hsp90 block: displaces geldanamycin probe from tumor Hsp90; NCI-N417 lysate Hsp90, Cy3B-geldanamycin FP displacement; inhibition, % at 30 µM; hit rate 0.35% among 64,000;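 active means inhibition above 50%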;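 further: 0% = tracer plus lysate wells and 100% = tracer alone without lysate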
BAP1 block: human BAP1 deubiquitinase inhibition; recombinant BAP1, Ub-AMC hydrolysis fluorescence kinetic; active compounds read low; hit rate 0.48% among 72,000; AID 436; calls only at 20 µM;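 active means activity remaining at or below 50% of control, provided the compound also passes the data quality filters; inactive means the rest, including low values that fail the filters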;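 further: 100% = DMSO wells rate and 0% = substrate alone blank rate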
Target sequence (Q92560 whole entry, looked up): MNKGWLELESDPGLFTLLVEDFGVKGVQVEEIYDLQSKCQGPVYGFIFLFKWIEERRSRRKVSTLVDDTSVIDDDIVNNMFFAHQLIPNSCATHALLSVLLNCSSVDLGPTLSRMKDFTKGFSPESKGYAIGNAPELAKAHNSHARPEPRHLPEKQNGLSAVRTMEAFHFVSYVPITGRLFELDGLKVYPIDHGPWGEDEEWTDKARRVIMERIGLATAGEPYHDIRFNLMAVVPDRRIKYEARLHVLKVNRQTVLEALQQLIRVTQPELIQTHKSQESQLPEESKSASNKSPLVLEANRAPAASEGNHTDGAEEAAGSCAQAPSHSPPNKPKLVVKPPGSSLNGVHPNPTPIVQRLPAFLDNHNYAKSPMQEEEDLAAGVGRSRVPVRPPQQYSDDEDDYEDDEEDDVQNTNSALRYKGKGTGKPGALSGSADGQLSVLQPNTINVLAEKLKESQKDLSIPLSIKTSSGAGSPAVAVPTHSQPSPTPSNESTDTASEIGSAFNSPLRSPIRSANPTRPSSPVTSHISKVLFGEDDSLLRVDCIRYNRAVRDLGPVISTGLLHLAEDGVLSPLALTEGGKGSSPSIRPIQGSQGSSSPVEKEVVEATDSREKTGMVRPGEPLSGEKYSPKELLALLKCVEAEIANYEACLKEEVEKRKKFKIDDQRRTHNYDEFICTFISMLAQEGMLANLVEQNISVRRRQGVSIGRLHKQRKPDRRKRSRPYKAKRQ
Cdc25B block: human M-phase inducer phosphatase 2 inhibition | P30305 | recombinant Cdc25B, OMFP fluorescence Ex485/Em525 | inhibition, %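 (compounds tested at 10 µM final in the well)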 | hit rate 0.1% among 65,000 | AID 368; in the data active means inhibition above about 50%
Ec RNAP inh: Escherichia coli RNA polymerase inhibition; inhibition, %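 (tested at 10 µM)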; hit rate 0.2% among 62,000; P0A8V2; E. coli RNA polymerase, fluorescence transcription assay; in the data active means inhibition above about 20%;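 further: 0% = enzyme without compound and 100% = no enzyme blank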
tolC growth inh: growth inhibitors of E. coli BW25113 tolC mutant. hit rate 2.2% among 65,000. OD615. growth inhibition, % at 10 µM (by protocol);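 active means growth inhibition at or above a cutoff equal to the mean over every tested compound plus 3 SD, cut at about 60% in these data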;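 further: growth measured after 20 h incubation at 37 °C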
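System: E. coli ΔtolC::kan strain BW25113; Buffer or medium: LB broth supplemented with 50 µg/mL kanamycin; Compound: 10 µM final, single dose; Incubation: bacterial growth with compound for 20 h at 37 °C; Signal: A615 absorbance measurement; Evaluation: growth inhibition in percent.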
MKP-1 inh: inhibitors of human MKP-1 phosphatase | recombinant MKP-1, OMFP hydrolysis fluorescence | inhibition, %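 (compounds tested at a single concentration somewhere between 10 and 100 µM)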 | hit rate 0.15% among 65,000 | AID 374;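 active means inhibition above about 50%, limit read from the data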;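 further: 0% = DMSO max control wells and 100% = wells with enzyme stopped by NaOH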
Numbers without * were called inactive; i = inactive; / = no result given.

SMILES	Hsp90 block	BAP1 block	Cdc25B block	Ec RNAP inh	tolC growth inh	MKP-1 inh
O=C1c2ccccc2C(O)N1Cc1ccco1 (stereo not drawn)	0.3	i	-6.4	7.5	-1.0	15.6
Nc1nc(NC(=O)c2cccs2)nn1-c1ccccc1	0.0	i	10.2	20.9*	9.1	-13.9
CC(=O)NC(=O)c1cc2c(ccc3ccccc32)oc1=Nc1ccc(C(C)=O)cc1	/	i	/	/	/	/
COc1cc(-n2nc(-c3ccccc3)cc2-c2ccccc2)ncn1	/	i	/	/	/	/
CCCCc1cc(O)c(CCCC)c(O)c1	0.2	i	-13.4	11.6	63.2*	-11.8
Cc1ccc2ccc(S(=O)(=O)n3nc(C)cc3C)cc2c1	-2.6	i	-2.1	5.9	77.9*	6.7
Cc1ccc(S(=O)(=O)N2CCN(C(=O)CN3CCCC3)C2C(C)C)cc1 (stereo not drawn)	/	i	/	/	/	/
Cc1nc(N2CCN(Cc3ccccc3)CC2)nc2c1C(=O)CC(c1ccco1)C2 (stereo not drawn)	-7.4	i	-7.1	9.3	79.2*	5.8
CCn1c2ccccc2c2nnc(SCc3ccccc3)nc21	-3.2	i	-9.3	4.2	73.0*	-8.7
CC(=O)c1cccc(NS(=O)(=O)c2cc(C(=O)Nc3ccc(C(=O)O)cc3)ccc2C)c1	/	i	/	/	/	/
CC(=O)Nc1nc(-c2cc3cc(Cl)ccc3oc2=O)cs1	/	i	/	/	/	/
O=C(c1cccc(S(=O)(=O)N2CCOCC2)c1)N1CCc2ccccc21	/	i	/	/	/	/
O=C(COc1cccc2ccccc12)N1CCN(c2ccccn2)CC1	-19.7	i	-3.0	-7.3	34.9	19.2
CSCc1nnc(NC(=O)c2ccc(S(=O)(=O)N(CC(C)C)CC(C)C)cc2)o1	-2.0	i	2.5	5.8	99.1*	-8.8
O=C(O)c1ccccc1Nc1cccc2c1C(=O)c1ccccc1C2=O	/	i	/	/	/	/
COc1ccc(C(=O)Nc2cccc(NC(C)=O)c2)cc1[N+](=O)[O-]	/	i	/	/	/	/
CCCOC(=O)c1ccc(Oc2cn[nH]c2-c2ccc(OC)cc2O)cc1	-1.0	i	-4.4	-1.9	95.1*	-16.8
Cc1oc(C(C)(C)C)cc1C(=O)Nc1ccc2c(c1)OCCO2	-1.7	i	-4.4	9.7	80.4*	9.8
O=C(Cc1ccccc1)OCCN1C(=O)c2cccc3c(N4CCCCC4)ccc(c23)C1=O	/	i	/	/	/	/
C=CCn1c(SCC(=O)c2ccc(NS(=O)(=O)c3ccccc3)cc2)nnc1-c1cccs1	-4.0	/	-11.4	25.7*	3.2	17.4
O=C(NCCCc1ccccc1)c1ccccc1O	/	/	-2.3	3.3	66.6*	5.3
CCC(C)n1c(=O)c(C(=O)Nc2ccccc2S(N)(=O)=O)c(O)c2ccccc21 (stereo not drawn)	-5.3	i	1.4	-1.2	82.8*	-8.4
Cc1ccc(-c2nnn(CC(=O)N(Cc3cccs3)C(C(=O)NC(C)(C)C)c3ccc(C)o3)n2)o1 (stereo not drawn)	-1.1	i	-9.8	5.3	-28.1	-3.1
CCOc1ccc(-c2n[nH]c(C)c2Oc2ccc(OC)cc2)c(O)c1	1.9	i	-14.7	7.3	94.7*	15.3
COc1ccccc1C(=O)Nc1nnc(-c2ccc(Cl)cc2)o1	-2.8	i	0.9	-7.2	44.0	10.1
SMILES	Hsp90 block	BAP1 block	Cdc25B block	Ec RNAP inh	tolC growth inh	MKP-1 inh
CCOC(=O)N1CCC(NC(=O)CSCc2nc(-c3sccc3C)oc2C)CC1	98.4*	i	-12.4	5.2	6.2	3.0
Cc1ccc(OCc2nc(-c3ccccn3)no2)c(Br)c1	-3.0	i	-14.9	1.1	21.2	1.5
O=c1[nH]c2ccccc2c2ccccc12	4.8	i	/	/	/	/
COc1ccc2nc(SCC(=O)N3CCCCCC3)c(C#N)cc2c1	-11.2	i	-6.4	4.4	25.5	-11.0
CCc1cc(=O)oc2cc(C)cc(O)c12	-1.3	i	1.5	-0.7	1.2	-8.6
CCCCCc1cc(O)c2c(C)cc(=O)oc2c1	0.1	i	-4.1	9.4	86.1*	3.5
O=C(COc1ccccc1Br)c1ccc(O)cc1O	-3.4	i	-4.2	4.1	70.2*	11.0
CN(C)c1nc(N2CCCCC2)nc(N2CCCCC2)n1	1.6	i	-3.8	0.8	3.0	9.2
COc1ccc2nc(SCC(=O)N(C)C3CCCCC3)c(C#N)cc2c1	-13.8	i	0.3	12.3	63.2*	6.9
CC1=CC(C)(C)N(C(=O)c2ccc(F)cc2)c2cc3c(cc21)OCO3	-0.1	i	0.3	7.3	86.8*	7.3
Cc1cc(C)c(C#N)c(N2CCCC2)n1	-0.2	i	-9.5	0.7	5.7	18.1
CN(C)CCCN(C(=O)c1cccs1)c1nc(-c2ccccc2)cs1	1.1	i	-12.2	13.2	4.4	-34.5
O=C1CN(C(=O)c2ccc(Br)o2)C(c2ccccc2)c2cc(Cl)ccc2N1 (stereo not drawn)	-2.7	i	-5.8	-3.9	85.2*	8.5
O=C(OC1CCc2ccccc2C1=O)c1ccccc1O (stereo not drawn)	71.6*	i	47.6	2.1	68.0*	19.9
O=C(Nc1scc(-c2cccs2)c1C(=O)O)c1cccs1	-1.9	i	-12.4	5.5	75.1*	11.5
OCCN(CCO)c1nc(N2CCCCC2)c2nc(N(CCO)CCO)nc(N3CCCCC3)c2n1	61.3*	i	-10.7	7.6	100.0*	6.2
N#Cc1ccc(CSc2nnc(Nc3ccccc3)s2)cc1	85.0*	i	18.3	10.1	6.1	21.2
COc1ccc2cc(C(=O)Nc3ccccc3)c(=Nc3ccc(C(F)(F)F)cc3)oc2c1	/	i	/	/	/	/
CCOc1ccccc1N1CCN(Cc2ccc(Br)s2)CC1	-0.6	i	-13.4	6.0	96.9*	6.7
Cc1ccc(-c2nnn(CC(=O)N(Cc3cccs3)C(C(=O)NC(C)(C)C)c3ccco3)n2)o1 (stereo not drawn)	-0.5	i	1.7	8.9	68.6*	16.5
COc1ccc(C=Nc2ccc(-c3nc4ccccc4s3)cc2)cc1OC	/	i	/	/	/	/
Cc1nnc2n1N=C(c1ccc(Cl)cc1)CS2	/	i	/	/	/	/
CCOC(=O)c1c(N=c2oc3cc(O)ccc3cc2C(=O)Nc2ccccc2)sc2c1CCCC2	/	i	/	/	/	/
Cc1ccc(-n2c(CNc3ccc(F)cc3)nnc2SCC(=O)N2CCCC2)cc1	-0.1	i	-7.4	36.4*	2.6	23.8
COc1ccc2[nH]c3c(=O)n(CCCCC(=O)N4CCCC4)c(=S)[nH]c3c2c1	-3.6	i	-4.7	1.0	100.0*	38.5
CC(C)n1c(C(=O)OCC(=O)NCc2ccc3c(c2)OCO3)cc2sccc21	/	/	-5.8	10.1	57.9	0.6
COCCCN1C(=O)c2[nH]nc(-c3ccccc3O)c2C1c1ccc(Cl)cc1 (stereo not drawn)	0.8	i	-1.5	3.2	63.7*	5.4
Cc1[nH]c2c(Cl)cccc2c(=O)c1CN1CCCC1	-1.3	i	62.9*	6.8	-0.3	-1.6
COc1ccc(-c2noc(-c3ccccc3F)n2)cc1	-0.5	i	47.8	4.8	11.2	1.3
